CHO-K1 Ca ag: M1 agonist counterscreen hit in parental CHO-K1 cells; activation, % at 3 µM; 360,000 compounds, 0.48% hits; Fluo-8 calcium fluorescence; scaled to maximal ATP response, vehicle zero; AID 602248; in the data active = activation above about 15%;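 also: untransfected CHO-K1 host cells lacking M1 receptor as counterscreen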
CHO-K1 Ca antag: counter-screen for M1 antagonists: effect in parental CHO-K1 cells | ATP-induced calcium, Fluo-8 fluorescence | inhibition, % at 3 µM | 360,000 compounds, 0.6% hits | AID 602250;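 active = inhibition above a per-plate cutoff, the plate's mean sample inhibition plus 3 SD, cut at about 24% in these data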
CHO parental Ca: counter-screen for OX1R antagonists: effect in parental CHO cells; parental CHO-K1, ATP-induced calcium, Fluo-8 fluorescence; inhibition, % at 5.6 µM; 330,000 compounds, 0.63% hits;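 active = inhibition above that plate's mean sample inhibition plus 3 SD, cut at about 26% in these data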
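material = parental CHO cells | also added = ATP as calcium-mobilizing challenge | dosing = single point at 5.6 µM | detection = intracellular calcium via Fluo-8 no-wash fluorescent dye | read-out = % inhibition | benchmarks = low control ATP plus DMSO, high control DMSO only | repeats = one well per compound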
OX1R antag-1: antagonists of human orexin 1 receptor | O43613 | CHO/OX1R cells, Fluo-8 calcium fluorescence, orexin A | inhibition, % at 5 µM | 330,000 compounds, 0.43% hits | AID 434989;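 active = inhibition above its plate's threshold, mean inhibition of all tested compounds on the plate plus 3 SD, cut at about 37% in these data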
Target sequence (O43613 whole entry, looked up): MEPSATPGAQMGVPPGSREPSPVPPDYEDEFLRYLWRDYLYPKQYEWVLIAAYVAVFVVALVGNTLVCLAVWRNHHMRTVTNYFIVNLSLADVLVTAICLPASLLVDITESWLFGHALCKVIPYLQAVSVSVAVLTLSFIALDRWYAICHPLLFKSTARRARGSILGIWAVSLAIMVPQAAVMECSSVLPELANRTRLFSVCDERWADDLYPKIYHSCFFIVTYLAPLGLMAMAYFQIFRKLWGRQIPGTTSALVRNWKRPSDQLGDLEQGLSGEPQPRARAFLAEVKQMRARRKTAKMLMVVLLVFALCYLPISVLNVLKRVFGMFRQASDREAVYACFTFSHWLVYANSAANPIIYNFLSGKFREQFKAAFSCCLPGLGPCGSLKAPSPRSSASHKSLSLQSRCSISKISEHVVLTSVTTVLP
M1 PAM parental: nonselective activator or artifact in parental CHO-K1 calcium assay; ATP EC20, Fluo-8 calcium fluorescence; 0% at ATP EC20, 100% at ATP max; activation, % at 3 µM; 360,000 compounds, 0.02% hits;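 active = activation above the run cutoff, the mean activation of all test compounds plus 3 SD, cut at about 40% in these data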;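 also: peak over basal fluorescence ratio in a 140 s read after ATP addition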
OX1R antag-2: antagonists of human orexin 1 receptor (OX1R); OX1R-expressing cells, FRET antagonist read-out; inhibition, % at 6.6 µM; 330,000 compounds, 1.8% hits; AID 485270; in the data active = inhibition mostly above about 38%, no sharp cut-off; inactive = mostly below about 40%
Of the large screens only hits and unclear results are named; the others gave an inactive call. This is a sample that favours compounds with a hit; in the whole collection about 2.9% have one here.

CC(OC(=O)c1ccc(Cl)c(S(=O)(=O)N2CCc3ccccc32)c1)C(=O)Nc1ncc(Cl)cc1Cl (stereo unspecified)	none
COc1ccc(NC(=O)CSc2nnc(-c3ccccc3)n2Cc2ccco2)cc1OC	OX1R antag-2 37.9
COc1cccc(CN2CCN(Cc3[nH]c4ccccc4c3C)CC2CCO)c1 (stereo unspecified)	CHO-K1 Ca ag 22
CCc1sc(C(=O)Nc2ccc(NC(C)=O)cc2)cc1C	none
O=C(CCCCCN1C(=O)c2cccc3cccc(c23)C1=O)NCCO	OX1R antag-2 52
O=S(=O)(c1ccc(Cl)cc1)N1CCN(C2CCN(Cc3ccccc3)CC2)CC1	none
CCN(Cc1nc2cc(Cl)ccc2c(=O)[nH]1)C(=O)c1nn(C)c(=O)c2ccccc12	OX1R antag-2 38
CCCCNC(=O)C1(C)CCN1C(=O)c1sccc1C (stereo unspecified)	none (no result: CHO parental Ca, OX1R antag-1, OX1R antag-2)
COc1ccc(OC)c(NC(=O)c2cnc3n(c2=O)CCS3)c1	CHO-K1 Ca antag 26
COc1cc(/C=N/Nc2nc(N3CCCC3)nc(N3CCCC3)n2)ccc1O	none
Cc1ccc(S(=O)(=O)CC2CSc3nc4ccccc4n32)cc1 (stereo unspecified)	CHO-K1 Ca antag 27.9
O=C(Nc1ccc(Br)cc1)NC1CCCCCCC1	CHO parental Ca 40.1
OCCNc1ncnc2c1ncn2[C@H]1CN(C2CCCC2)C[C@@H](CO)O1	none (no result: CHO parental Ca, OX1R antag-1, OX1R antag-2)
CCCCOc1ccccc1NC(=O)c1scc2c1OCCO2	M1 PAM parental 53 (no result: CHO parental Ca, OX1R antag-1, OX1R antag-2)
COc1ccc(NC(=O)CN2CCC(C(=O)c3ccc(C)cc3)CC2)c(OC)c1	none
O=C(c1ccc(-c2nc3ccccc3s2)s1)N1CCOCC1	none (no result: CHO-K1 Ca ag, CHO-K1 Ca antag, M1 PAM parental)
Cn1c2ccccc2c2n[nH]c(=S)nc21	CHO-K1 Ca ag 15.3
Cc1cccc(NC(=O)C2CCN(S(=O)(=O)c3cccc4nsnc34)CC2)n1	none
O=C(c1cc(COc2ccc3ncccc3c2)on1)N1CCCC1	none
CCCCCCCCCCCCCCCC[n+]1ccc(C(N)=O)cc1	CHO parental Ca 98, OX1R antag-1 78
OCCCNC(=S)Nc1ccc2nc(-c3ccccn3)c(-c3ccccn3)nc2c1	OX1R antag-2 75
CN(Cc1ccccc1)C(=O)COC(=O)c1cc2ccccc2oc1=O	OX1R antag-2 28
O=C(c1ccc(S(=O)(=O)c2cccc(Cl)c2)c([N+](=O)[O-])c1)N1CCN(c2ccccn2)CC1	CHO-K1 Ca ag 16, CHO-K1 Ca antag 26, CHO parental Ca 33
O=C(Nc1cccc(F)c1)Nc1nnc([C@@H]2O[C@H](CO)[C@@H](O)[C@H]2O)s1	none (no result: CHO parental Ca, OX1R antag-1, OX1R antag-2)
O=C(COC(=O)c1ccc([N+](=O)[O-])o1)NC1CCCCC1	OX1R antag-2 24.4
COC(=O)c1[nH]c2ccccc2c1NC(=O)CN1CCN(c2cccc(OC)c2)C(C)C1 (stereo unspecified)	CHO-K1 Ca antag 28
Cc1nc2ccccn2c1C(=O)N/N=C/c1ccc([N+](=O)[O-])o1	OX1R antag-2 65.2
CCCc1c(C(=O)N/N=C/c2ccc(C)o2)nnn1-c1nonc1N	none (no result: CHO parental Ca, OX1R antag-1, OX1R antag-2)
c1ccc(CNc2nc(-c3cccs3)nc3ccccc23)nc1	OX1R antag-2 53.6
COc1ccccc1N1N=C(c2ccc([N+](=O)[O-])cc2)CC1c1ccccc1 (stereo unspecified)	CHO parental Ca 54.6, OX1R antag-1 58.0
CC(C)C[C@H]1CNC(=S)N1CC1CCN(CCCC2CCCCC2)CC1	none (no result: CHO parental Ca, OX1R antag-1, OX1R antag-2)
CC(=O)c1ccc(Nc2ncnc3ccc(Br)cc23)cc1	none (no result: CHO parental Ca, OX1R antag-1, OX1R antag-2)
CCOc1ccccc1OCC(=O)OCC(=O)c1c(N)n(CC(C)C)c(=O)n(C)c1=O	CHO-K1 Ca ag 17
Cc1nc([N+](=O)[O-])c(C(=O)O)n1C	none
CCCCOc1ncnc2c1[nH]c1ccccc12	OX1R antag-2 73
Cc1ccc(S(=O)(=O)Oc2ccccc2N2C(=O)C3C4CCC(C4)C3C2=O)cc1 (stereo unspecified)	none
CN(C)c1cccc2c1C(=O)c1ccccc1C2=O	OX1R antag-2 46
CCOC(=O)c1c(C)[nH]c(C(=O)Cn2nnc(-c3ccccc3Cl)n2)c1C	none
COc1ccc([N+](=O)[O-])cc1NC(=O)N(C)Cc1ccco1	none
Cc1cc(OCc2cc(C(=O)N3CCN(CC4CC4)CC3)no2)cc(C)c1Cl	none
CC(C)CN(C(=O)c1ccc(=O)n(C)n1)c1nc2ccccc2s1	CHO-K1 Ca antag 24
CCN(C(=O)c1ccccc1F)c1nc(-c2ccc(OC)cc2)cs1	none
O=C(Nc1ncccc1O)c1ccc(Cl)c(S(=O)(=O)N2CCCCC2)c1	CHO-K1 Ca antag 38
CC1(C)OC(=O)N(c2ccccc2)C12C=Cc1cc(Br)ccc1O2 (stereo unspecified)	CHO parental Ca 36.2
CCCCSc1nc(C)cc(C)c1S(=O)(=O)c1ccccc1C	CHO parental Ca 39
CC(=O)N(c1ccccc1)C1CCCC1	none
O=[N+]([O-])c1c(NCCCO)cc(N2CCCCCC2)c2nonc12	OX1R antag-2 37.4
COc1cc(O)c(CC=C(C)C)c(O)c1C(=O)CCc1ccc(O)cc1	CHO parental Ca 38.9
CSc1ccc(/C=C/C(=O)N2CCN(c3ccccn3)CC2)cc1	none
CCN(CC)c1ccc(C(=O)NNC(=O)CN2C(=O)NC(C)(c3ccccc3)C2=O)cc1 (stereo unspecified)	none
Cc1ccc(S(=O)(=O)CCC(=O)Nc2cccc([N+](=O)[O-])c2)cc1	none
Cc1ccc(Sc2ccc(S(=O)(=O)Nc3ccc(C(=O)O)cc3)cc2)cc1C	CHO parental Ca 48
COc1ccc(C2CCCCCN2C(=O)C2CCN(S(=O)(=O)c3cccc(C(C)=O)c3)CC2)cc1 (stereo unspecified)	none (no result: CHO parental Ca, OX1R antag-1, OX1R antag-2)
O=C(c1cccc(S(=O)(=O)N2CCOCC2)c1)N(CCc1ccccc1)Cc1ccccc1	none
Cc1ccc(NC(=O)c2sccc2C)nc1	none
COc1ccccc1C(=O)Nc1sc(C(=O)N2CCCC2)c(C)c1C#N	none
CCn1ccnc1CN(C)C(=O)CCc1nnc(CCCc2ccccc2)o1	CHO-K1 Ca antag 24
CC[n+]1cc(-c2ccccc2)nc(N2CCOCC2)n1	OX1R antag-2 51
COc1ccccc1OCC(=O)OCC(=O)Nc1sccc1C(N)=O	none

Screening data (PubChem)
